Source: ChEMBL document CHEMBL4715734, “Discovery of the Potent and Selective M1 PAM-Agonist N-[(3R,4S)-3-Hydroxytetrahydro-2H-pyran-4-yl]-5-methyl-4-[4-(1,3-thiazol-4-yl)benzyl]pyridine-2-carboxamide (PF-06767832): Evaluation of Efficacy and Cholinergic Side Effects” (J Med Chem, 2016)
The source made the active and inactive calls. The rule behind the calls is not given here.

Experiments:
[1] = target: T1, Muscarinic acetylcholine receptor M1 (Homo sapiens) (UniProt P11229); assay: Binding affinity to muscarinic M1 receptor (unknown origin) assessed as recruitment of beta-arrestin by measuring binding constant by Path Hunter assay; format: cell-based; details: CHO, filed as positive allosteric modulator
T1 sequence (whole entry): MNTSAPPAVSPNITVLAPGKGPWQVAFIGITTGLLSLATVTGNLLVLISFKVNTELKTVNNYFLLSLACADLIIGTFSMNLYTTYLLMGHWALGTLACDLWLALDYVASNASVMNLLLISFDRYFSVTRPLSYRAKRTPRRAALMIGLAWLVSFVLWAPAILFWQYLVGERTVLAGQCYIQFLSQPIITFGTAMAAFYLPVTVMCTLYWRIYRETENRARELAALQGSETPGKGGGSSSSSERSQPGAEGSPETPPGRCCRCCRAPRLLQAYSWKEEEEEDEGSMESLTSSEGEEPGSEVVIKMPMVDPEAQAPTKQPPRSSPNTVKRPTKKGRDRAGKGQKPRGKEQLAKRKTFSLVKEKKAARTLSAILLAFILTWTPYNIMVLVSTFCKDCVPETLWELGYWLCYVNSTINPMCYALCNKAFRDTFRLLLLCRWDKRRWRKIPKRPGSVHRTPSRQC

[2] = Unbound brain concentration in scopolamine-induced Wistar rat model at 0.32 mg/kg, po measured after 1 hr; format: ADME, organism-based; details: in vivo
[3] = Clearance in dog at 0.1 mg/kg, iv administered as single bolus dose; format: ADME, organism-based, Canis lupus familiaris; details: in vivo
MDR1 (P-gp) = assay: Efflux ratio of permeability across basolateral to apical side over apical to basolateral side in dog MDCK-MDR1 cells; format: ADME, cell-based, Canis lupus familiaris
[4] = Fraction unbound in C57BL/6 mouse plasma; format: ADME, cell-free
[5] = Toxicity in po dosed dog assessed as NOAEL using spray-dried dispersion formulation; format: organism-based, Canis lupus familiaris; details: in vivo
[6] = target: T2, Muscarinic acetylcholine receptor M1 (Homo sapiens, UniProt P11229); assay: Positive allosteric modulation of muscarinic M1 receptor (unknown origin) assessed as increase in Ach-induced recruitment of beta-arrestin by Path Hunter assay; format: cell-based, CHO
T2 sequence (P11229 whole entry): T1 sequence (whole entry)

[7] = target: T3, Muscarinic acetylcholine receptor M2 (Homo sapiens, UniProt P08172); assay: Agonist activity at human recombinant muscarinic M2 receptor stably expressed in HEK cells assessed as increase in cAMP accumulation up to 10 uM measured after 10 mins by GloSensor cAMP Assay; format: cell-based
T3 sequence (P08172 whole entry): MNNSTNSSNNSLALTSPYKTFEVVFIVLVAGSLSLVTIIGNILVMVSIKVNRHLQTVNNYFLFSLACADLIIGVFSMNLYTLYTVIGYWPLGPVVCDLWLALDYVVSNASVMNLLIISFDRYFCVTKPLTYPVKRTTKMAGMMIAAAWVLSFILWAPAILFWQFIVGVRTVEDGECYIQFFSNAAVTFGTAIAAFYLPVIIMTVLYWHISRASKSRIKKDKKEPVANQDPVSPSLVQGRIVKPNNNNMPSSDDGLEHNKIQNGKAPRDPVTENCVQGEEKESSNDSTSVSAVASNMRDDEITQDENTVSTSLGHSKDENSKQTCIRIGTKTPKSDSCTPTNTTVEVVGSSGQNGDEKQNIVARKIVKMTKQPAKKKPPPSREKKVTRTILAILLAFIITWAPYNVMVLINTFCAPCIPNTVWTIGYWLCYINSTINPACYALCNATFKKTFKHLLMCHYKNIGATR

[8] = Toxicity in female rat assessed as increase in food intake at 15 mg/kg, po administered for 14 days; format: organism-based; details: in vivo, 336 h, time 14 day
Summary of the method: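 Two-week repeat-dose toxicity study in rats. Oral dosing in 0.5% methylcellulose at 3, 10, 30 (males)/15 (females) mg/kg, N=4/sex/dose. Food intake, body weight gain and histopathology were assessed.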

[9] = Toxicity in dog assessed as induction of loose stool at 3 mg/kg, po using spray-dried dispersion formulation; format: organism-based, Canis lupus familiaris; details: in vivo
[10] = Toxicity in male rat assessed as increase in body weight at 30 mg/kg, po administered for 14 days; details: in vivo, 336 h
[11] = target: T4, Muscarinic acetylcholine receptor M5 (Homo sapiens, UniProt P08912); assay: Agonist activity at human recombinant muscarinic M5 receptor stably expressed in CHO cells assessed as increase in intracellular calcium level up to 10 uM incubated for 10 mins by Fluo-8AM dye based FLIPR TETRA method; format: cell-based
T4 sequence (P08912 whole entry): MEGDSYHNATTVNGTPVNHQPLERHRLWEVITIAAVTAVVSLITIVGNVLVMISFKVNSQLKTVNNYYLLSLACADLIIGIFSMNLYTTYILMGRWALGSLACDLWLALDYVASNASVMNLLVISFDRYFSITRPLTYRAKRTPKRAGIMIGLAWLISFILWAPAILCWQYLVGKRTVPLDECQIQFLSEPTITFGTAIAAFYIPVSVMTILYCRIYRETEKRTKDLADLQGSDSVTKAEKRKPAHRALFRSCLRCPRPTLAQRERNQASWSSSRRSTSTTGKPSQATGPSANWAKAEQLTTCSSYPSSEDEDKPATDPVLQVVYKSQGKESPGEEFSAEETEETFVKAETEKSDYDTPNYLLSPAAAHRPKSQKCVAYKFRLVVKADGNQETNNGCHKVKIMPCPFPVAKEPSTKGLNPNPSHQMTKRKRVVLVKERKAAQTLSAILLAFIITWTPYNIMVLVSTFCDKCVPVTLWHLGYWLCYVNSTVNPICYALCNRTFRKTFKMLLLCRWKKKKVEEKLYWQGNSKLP

[12] = target: T5, Muscarinic acetylcholine receptor M4 (Homo sapiens, UniProt P08173); assay: Positive allosteric modulation of human recombinant muscarinic M4 receptor stably expressed in HEK cells assessed as increase in ACh-induced cAMP accumulation up to 10 uM measured after 10 mins by GloSensor cAMP Assay; format: cell-based
T5 sequence (P08173 whole entry): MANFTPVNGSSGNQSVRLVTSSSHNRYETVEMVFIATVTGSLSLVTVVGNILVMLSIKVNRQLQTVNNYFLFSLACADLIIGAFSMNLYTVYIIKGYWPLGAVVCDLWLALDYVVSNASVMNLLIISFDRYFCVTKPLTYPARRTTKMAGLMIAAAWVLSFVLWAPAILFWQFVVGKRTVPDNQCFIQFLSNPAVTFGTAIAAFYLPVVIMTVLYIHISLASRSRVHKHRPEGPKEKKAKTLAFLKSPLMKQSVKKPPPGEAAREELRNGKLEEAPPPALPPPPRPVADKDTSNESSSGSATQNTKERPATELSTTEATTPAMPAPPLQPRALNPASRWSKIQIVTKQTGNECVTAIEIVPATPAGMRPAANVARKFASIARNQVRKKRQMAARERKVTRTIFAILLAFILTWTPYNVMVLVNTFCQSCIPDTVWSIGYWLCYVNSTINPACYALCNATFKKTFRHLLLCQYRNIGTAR

Rattus norvegicus = assay: Reversal of scopolamine-induced memory impairment in Wistar rat model at 0.32 mg/kg, po administered 15 min before training followed by 30 mins later administration with scopolamine measured after 24 hrs by Morris water maze test

Cc1cnc(C(=O)N[C@H]2CCOC[C@@H]2O)cc1Cc1ccc(-c2cscn2)cc1
Kb [1]: 5000 nM
Drug uptake(free) [2]: 1.3 nM
clearance [3]: 2.73 mL/min/kg
efflux ratio (MDR1 (P-gp)): 1.3
Fu [4]: 2.9%
NOAEL [5]: 5 mg/kg
EC50 [6]: 365 nM
Activity [7]: Not Active
Activity [8]: Non-Toxic
Activity [9]: Toxic
Activity [10]: Non-Toxic
Activity [11]: Not Active
Activity [12]: Not Active
Activity (Rattus norvegicus): Active
